Screening data as filed in PubChem BioAssay.
LEDGF integ inh – blocks HIV-1 LEDGF/p75-dependent DNA integration. 370,000 tested, 0.64% active. inhibition, % at 3.7 µM. TR-FRET IN-LEDGF/p75 DNA integration, Eu/Cy5. AID 743269;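 active = inhibition above the screen-wide mean plus 3 SD, cut at about 13% in these data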;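 note: signal is the Cy5 over europium emission ratio at 671 and 618 nm; 0% = plate median of compound wells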
ATG4B inhibitor – inhibitors of human ATG4B cysteine protease; inhibition, % at 8.33 µM; ATG4B cleavage of LC3-PLA2, NBD-HPC fluorescence, 1 h; 340,000 tested, 0.51% active; Q9Y4P1; in the data active = inhibition above about 40%
Target sequence (Q9Y4P1 whole entry, looked up): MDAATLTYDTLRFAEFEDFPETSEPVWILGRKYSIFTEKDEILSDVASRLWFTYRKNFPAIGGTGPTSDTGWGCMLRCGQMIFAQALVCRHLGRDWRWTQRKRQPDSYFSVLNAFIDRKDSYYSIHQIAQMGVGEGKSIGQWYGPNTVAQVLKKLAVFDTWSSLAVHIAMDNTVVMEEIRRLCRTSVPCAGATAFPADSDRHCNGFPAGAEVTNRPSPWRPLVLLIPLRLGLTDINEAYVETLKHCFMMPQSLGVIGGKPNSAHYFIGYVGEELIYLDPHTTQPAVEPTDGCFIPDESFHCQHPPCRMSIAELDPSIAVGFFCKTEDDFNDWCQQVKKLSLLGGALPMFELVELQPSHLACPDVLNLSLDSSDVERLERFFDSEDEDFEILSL
rCAG RNA binder – r(CAG) repeat RNA binding; TO-PRO-1 dye displacement fluorescence; inhibition, % at 3 µM; 370,000 tested, 1.3% active;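 active = inhibition above the plate cutoff, the mean of all test compounds on that plate plus 3 SD, cut at about 35% in these data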;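 note: 0% = DMSO alone and 100% = 100 µM mitoxantrone as full dye displacement; higher means more dye released from RNA so lower well fluorescence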
CSN deneddyl inh – CSN deneddylation inhibition | inhibition, % at 12.5 µM | Purified CSN, SCF-Nedd8-OG deneddylation, fluorescence polarization | 360,000 tested, 0.38% active;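 active = pattern-corrected inhibition above about 35%, with an unprinted fluorescence ratio check between 0.5 and 1.5, limit read from the data, passing the limit was not always enough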;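 note: 0% = enzyme with substrate and 100% = substrate without enzyme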
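Material: purified human Csn5 enzyme expressed in HEK293T cells / Medium: Tris buffer pH 7.5, NaCl, DTT, Tween-20, trehalose, ovalbumin / Compound dosing: 12.5 µM single point / Schedule: 90 min incubation of compound, enzyme and substrate at room temperature / Signal: fluorescence polarization of the substrate / Control set: no-enzyme wells high, enzyme-with-substrate wells low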
MBD2 inh – blocks human MBD2 binding to methylated DNA; TR-FRET, MBD2 binding to methylated oligonucleotide; inhibition, % at 4.4 µM; 370,000 tested, 0.31% active; AID 686964; in the data active = inhibition above about 13%
UHRF1 MBD2 ctr – human UHRF1 methylated DNA binding inhibitors | UHRF1 binding to methylated oligo, TR-FRET | inhibition, % at 4.4 µM | Q96T88 | 370,000 tested, 0.75% active | AID 687016; in the data active = inhibition above about 21%;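 note: UHRF1 SRA domain binding a hemimethylated CpG hairpin DNA probe; 0% = median of test compound wells and 100% = reference inhibitor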
ATG4B conf – confirmation of human ATG4B inhibitors | 320 tested, 92% active | ATG4B protease fluorescent substrate cleavage assay | shares compounds with ATG4B inhibitor | inhibition, % at 8.33 µM; in the data active = inhibition above about 39%
PLA2 ctr – PLA2 (human) inhibition in ATG4B counter-screen. shares compounds with ATG4B inhibitor. inhibition, % at 8.33 µM. purified PLA2, NBD-C6-HPC fluorescence, 45 min. 1,600 tested, 66% active. AID 588402; in the data active = inhibition above about 50%
Target sequence (P04054 whole entry, looked up): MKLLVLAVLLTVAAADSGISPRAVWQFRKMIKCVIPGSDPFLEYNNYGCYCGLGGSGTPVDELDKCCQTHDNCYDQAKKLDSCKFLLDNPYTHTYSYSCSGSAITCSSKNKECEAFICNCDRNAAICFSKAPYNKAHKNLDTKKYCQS
Active calls of the source: *; / = not tested or not shown. Shown are actives, neighbours in structure and some others; about 3.1% of the full set was active somewhere.

SMILES	LEDGF integ inh	ATG4B inhibitor	rCAG RNA binder	CSN deneddyl inh	MBD2 inh	UHRF1 MBD2 ctr	PLA2 ctr	others
O=C1C(SCCO)=C(SCCO)C(=O)c2ccccc21	29*	44*	5	25	-9	-9	-16	ATG4B conf=72*
CCOc1ccccc1/C=C/c1onc(C)c1S(=O)(=O)N1CCC(C(=O)N(CC)CC)CC1	-1	-1	-4	1	13*	16	/
CCOC(=O)C1=C(C)N=c2s/c(=C/c3cccc([N+](=O)[O-])c3O)c(=O)n2C1c1ccccc1 (stereo unspecified)	11	58*	33	-5	6	6	27
C=CC(=O)Nc1cccc(Oc2ccnc(Nc3ccc(N4CCN(C)CC4)cc3)n2)c1	-2	-3	1	7	1	7	/
COc1cccc(CNC(=O)N2CCN(c3ccccc3Cl)CC2)c1	0	24	-2	1	1	-1	/
CCN1Cc2nnn(Cc3ccc(C)cc3)c2-c2ccccc2S1(=O)=O	-1	/	0	/	-1	-1	/
COc1cc(/C=C2/NC(=O)N(Cc3ccccc3F)C2=O)cc(OC)c1O	1	-14	8	-2	-2	2	/
Cc1ccc(C)c(Oc2cc(NC(=O)CCCn3nc(C)c([N+](=O)[O-])c3C)cc([N+](=O)[O-])c2)c1	-2	65*	12	-4	0	0	64*
COC(=O)C1CN(Cc2cn(Cc3ccc(Cl)cc3)nn2)CCS(=O)(=O)N1Cc1ccccc1 (stereo unspecified)	1	/	3	/	8	12	/
O=C(c1cccs1)N1CC[C@H]2[C@H](CCCN2Cc2cc(F)cc(F)c2)C1	-1	/	2	/	-1	0	/
O=C(CN1C(=O)S/C(=C\C=C\c2ccccc2)C1=O)Nc1cccc(O)c1	-1	2	18	0	-3	0	/
O=C(OCC#CCSc1nnc(-c2cccc3ccccc23)o1)c1ccncc1	3	/	/	/	-4	-5	/
CCc1ccccc1N(CC)C(=O)C1CCN(c2ncnc3c2nc2n3CCCCC2)CC1	-6	53*	-2	-4	-2	6	66*
O=C(Nc1cccc(Cl)c1N1CCCC1)c1cccc(-c2cc3ccccc3oc2=O)c1	4	50*	3	-5	-2	7	25	ATG4B conf=59*
Cc1noc(/C=C/c2ccco2)c1S(=O)(=O)N1CCC(C(=O)N2c3ccccc3CC2C)CC1 (stereo unspecified)	2	48*	19	18	2	-1	76*
CC(C)[C@H](N)C(=O)N[C@@H](Cc1ccccc1)C(=O)N1CCC2CCN(S(=O)(=O)c3ccccc3)CC21 (stereo partly specified)	-2	/	4	/	3	4	/
Cc1ccc(NS(=O)(=O)c2cc([N+](=O)[O-])ccc2NNC(=S)Nc2cccc(Cl)c2)c(C)c1	/	88*	/	18	/	/	101*
O=C(Nc1c(F)cccc1F)c1ccc2c(c1)CCN2S(=O)(=O)c1ccccc1	1	69*	9	1	5	-1	69*
CN=c1scc(-c2ccccc2F)n1/N=C/c1ccc[nH]1	-15	7	10	9	0	12	/
CCN(CC)c1ccc(C=Nc2ccc(C)cc2)c(O)c1	0	2	0	2	-5	-2	/
COc1ccc(OC)c(/C=N/NC(=O)c2ccc(N(C)S(=O)(=O)c3ccccc3)cc2)c1	2	0	4	0	5	2	/
S=C(NCCc1ccc(Cl)cc1)NCc1ccccc1	/	64*	/	3	/	/	73*
CCOC(=O)c1cc(-c2ccccc2)sc1NC(=O)c1ccc(OC)cc1	/	-6	/	/	/	/	/
Cc1nnc(SCC2=C(C(=O)O)N3C(=O)[C@@H](NC(=O)Cn4cnnn4)[C@H]3SC2)s1	4	-7	3	5	-6	-1	/
COc1ccc(-c2[nH]nc3c2C(c2ccc(OC(=O)N4CCOCC4)cc2)C(C#N)=C(N)O3)cc1 (stereo unspecified)	-3	42*	8	/	-4	-9	44	ATG4B conf=76*
SMILES	LEDGF integ inh	ATG4B inhibitor	rCAG RNA binder	CSN deneddyl inh	MBD2 inh	UHRF1 MBD2 ctr	PLA2 ctr	others
CCN(Cc1ccccc1)C(=O)C1CCN(c2ncnc3c2nc2n3CCCCC2)CC1	1	45*	-5	-1	-3	2	53*
FC(F)(F)c1cccc(CNC(=S)Nc2ccccc2)c1	-2	49*	-2	0	1	-2	61*
O=C(OCC#CCSc1nnc(-c2cccc3ccccc23)o1)c1ccc(F)nc1	2	/	/	/	8	3	/
CC12CCC3c4ccc(OCCCO)c([N+](=O)[O-])c4CCC3C1CCC2=O (stereo unspecified)	-4	/	1	/	1	0	/
O=C(NN1C(=O)/C(=C\c2cccnc2)SC1=S)c1ccco1	5	-16	13	4	10	47*	/
CC(C)NCC(O)c1ccc(O)c(O)c1 (stereo unspecified)	-9	3	-1	-2	-4	-2	/
CC1=NN(c2ccc(Cl)cc2)C(=O)C1C(c1cccc(O)c1)c1c(C)[nH]n(-c2ccc(Cl)cc2)c1=O (stereo unspecified)	/	31	/	3	/	/	/
O=C(NCC(c1ccccc1)c1ccccc1)[C@H](Cc1ccccc1)NC1(C(=O)NC2CCCCC2)CCOCC1	3	/	/	/	-3	3	/
COC(=O)[C@]12C[C@H](CC(=O)NCc3cccc4ccccc34)C(=O)N(Cc3ccco3)C1=C[C@H](C(C)C)O[C@@H]2C1CC1	-2	/	7	/	0	-2	/
O=c1n(Cc2ccccc2Cl)nc2n1-c1ccccc1SC2	2	52*	-3	-1	-2	0	54*
O=C(O)c1ccc(NS(=O)(=O)c2ccc(N3CCCC3)c([N+](=O)[O-])c2)cc1	-2	-1	2	-2	-4	0	/
Cc1nnc(N2CCCC(C(=O)NCc3cccc(F)c3)C2)c2nn(-c3ccccc3)c(C)c12 (stereo unspecified)	2	50*	-8	5	-1	0	37
Fc1ccccc1C1CC(c2ccco2)=Nc2ccccc2S1 (stereo unspecified)	8	53*	11	2	-5	-3	73*
Cc1nc(NC(C)c2ccccc2)c2c3c(sc2n1)CCC3 (stereo unspecified)	/	46*	/	-1	/	/	36
CCn1c(NC(=O)C(C)C)c(-c2ccccc2)c(=O)c2ccccc21	-6	-6	-3	1	5	47*	/
O=C(NCCc1ccccc1Cl)c1cc(COc2ccc(F)cc2F)on1	/	46*	/	3	/	/	55*
Oc1c(Cl)cc(Cl)cc1C=Nc1ccc2c(c1)OCCO2	-3	48*	6	1	-3	-4	32	ATG4B conf=54*
